# Assay results published in article PMC11605122 (Nature Communications, 2024).
# Legend:
# plasma insulin = assay type: in vivo, mouse; details: DIO mice
# Method in brief: (§1)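 Plasma ALT was read with Reflotron strips and plasma TGs by colorimetric assay. Serum FGF21 and plasma adiponectin and insulin were measured by ELISA.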
# plasma/serum FGF21 = assay type: in vivo, mouse; details: DIO mice, G49
# Method in brief: as §1
# plasma FFAs = assay type: in vivo, mouse; details: for plasma FFA elevation: DIO mice
# brown adipocytes [1] = experiment: lipolysis in brown adipocytes; assay type: cell-based, mouse; details: G49, brown adipocytes, 500 nM, 4 h
# [2] = MRI body composition, total/visceral fat, lean mass; assay type: in vivo, mouse
# plasma ALT = assay type: in vivo, mouse; details: DIO mice
# Method in brief: as §1
# [3] = system: pancreatic islets from DIO mice; experiment: ex vivo glucose-stimulated insulin secretion; assay type: cell-based, mouse; details: 500 nM G49, 1 or 24 h
# Method in brief: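 Islets were plated at 100 per 3 mL and treated the next day with 500 nM test compound for 1 or 24 h. After 1 h preincubation in KRB (2.8 mM glucose, 0.25% BSA, pH 7.4, 37 °C), batches of 3 islets were stimulated 1 h with 2.8 or 16.7 mM glucose. Insulin was measured by ELISA and normalised per islet; n = 4 mice.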
# [4] = peptide concentration in plasma; assay type: in vivo, mouse; details: DIO mice, 24 h post-injection, 100 nmol/kg s.c., n = 5; cAMP bioassay
# Method in brief: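 Plasma activity was read in a cAMP assay on CHO cells expressing human GLP-1R, in HBSS pH 7.4 with 25 mM HEPES, 0.1% BSA and 0.5 mM IBMX. Serial dilutions were run in duplicate for 30 min at RT with HTRF detection. Standards were reference peptide spiked into 0.2% (final) naïve plasma. Sample ratio = sample EC50/reference EC50; concentration = known top concentration/ratio.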
# liver Cd11b+Ly6g+ cells = experiment: liver neutrophils; assay type: in vivo, mouse; details: DIO mice, G49
# Method in brief: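 Liver non-parenchymal cells underwent ACK red-cell lysis (5 min, RT) and were washed in HBSS. They were stained 20 min at RT with CD45-FITC, CD11b-PECy7 and Ly6G-PE, then acquired on a FACSCanto II.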
# [5] = system: primary mouse hepatocytes; experiment: FGF21 release and gene expression in primary hepatocytes; assay type: cell-based; details: 500 nM G49, 16 h
# Method in brief: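 Primary hepatocytes came from non-fasted male C57BL/6J mice fed HFD for 12 weeks, with or without in vivo treatment, by two-step collagenase perfusion. Cells were spun at 60 × g, purified on isotonic Percoll (1:1) at 230 × g and seeded on collagen. They were cultured 24 h at 37 °C, 5% CO2 before exposure to the test compound.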
# TUNEL analysis of eWAT = assay type: in vivo, mouse; details: 6 h post-G49
# Method in brief: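 Paraffin-embedded eWAT sections were stained with a fluorimetric DeadEnd TUNEL kit, mounted in fluorescent medium and imaged by confocal microscopy.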
# body weight, HFD-fed = assay type: in vivo, mouse
# [6] = system: eWAT stromal vascular fraction; experiment: immune cell populations in eWAT SVF; assay type: in vivo, mouse
# Method in brief: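 eWAT was digested, stopped with EDTA, filtered at 100 µm and red cells lysed in ACK. The SVF was stained 20 min at RT in FACS buffer (1 mM EDTA, 25 mM HEPES, 1% FBS in PBS) with a panel including CD45, CD11b, F4/80, Ly6G, CD11c, CD206, SiglecF, T/NK markers and IL-4, or isotype controls. Acquisition was on a FACSCanto II.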
# brown adipocytes [7] = experiment: thermogenic gene expression and UCP1 in brown adipocytes; assay type: cell-based, mouse; details: G49, brown adipocytes
# Method in brief: (§2)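 Brown preadipocytes were immortalised by retroviral SV40 Large T (20% FBS, 8 μg/mL polybrene, 48 h) at 70–80% confluence. Differentiation began with 2 days in induction medium (0.5 μM dexamethasone, 0.5 mM IBMX, indomethacin, 1 μM rosiglitazone).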
# brown adipocytes [8] = experiment: OCR in differentiated brown adipocytes; assay type: cell-based, mouse; details: G49, 16 h
# Method in brief: as §2
# plasma TGs = assay type: in vivo, mouse; details: DIO mice, G49, time course
# Method in brief: as §1
# [9] = F4/80 and TH immunostaining of eWAT; assay type: in vivo, mouse; details: G49, 6 h
# eWAT and iWAT weight = assay type: in vivo, mouse
sequence,measurement,setting,value
HSQGTFTSDYSKYLEEEAVRLFIC (40 kDa PEG) WLMNT-amide acetate salt [G49],plasma insulin,"plasma insulin; G49 + ATGLi, 6 h",plasma insulin was partly reduced
same,peak in insulin secretion,"plasma insulin; G49 + Ex9-39, 6 h",Ex9-39 totally abolished this increase
same,peak in insulin secretion,"plasma insulin; G49 + GCGRant, 6 h",partially blocked by the GCGRant
same,"plasma insulin, early","plasma insulin; G49, 6 h",a rise in plasma insulin
same,liver Fgf21 expression and FGF21 plasma levels,plasma/serum FGF21,reached significant increases at 12 h post-first G49 dose
same,plasma FFA elevation,"plasma FFAs; G49 + Ex9-39, 6 h",retained its effect in elevating FFAs in the presence of Ex9-39
same,plasma FFA elevation,"plasma FFAs; G49 + GCGRant, 6 h",abolished the acute effects of G49 in reducing total and visceral adiposity at 6 h post-injection and FFA elevation
same,plasma FFAs,"plasma FFAs; UCP1−/− mice, G49, 6 h",showed elevations in FFAs (at 6 h)
same,plasma FFAs,"plasma FFAs; irradiated DIO mice, G49, 6 h",the elevation of FFAs was preserved
same,plasma FFAs,"plasma FFAs; lean Gcgr−/− mice, single injection of G49, 1–6 h",did not elevate plasma FFAs at 1–6 h in Gcgr^−/− mice
same,lipolysis at 6 h and 1 h,"plasma FFAs; lean or DIO mice, G49","increased lipolysis at 6 h, but not at 1 h post-injection"
same,lipolysis,brown adipocytes [1],up-regulated lipolysis
same,visceral fat,"[2]; Adipoq−/− mice, G49, 1 week, vs Adipoq+/+",lower reduction in visceral fat
same,total and visceral adiposity,"[2]; DIO mice, G49 + GCGRant, 6 h",abolished the acute effects of G49 in reducing total and visceral adiposity at 6 h post-injection
same,"adiposity, fat mass, eWAT and iWAT weight","[2]; DIO mice, G49 with antagonists, alone or in combination, day 7","its administration with antagonists, either alone or in combination, totally blocked this effect"
same,ALT elevation,"plasma ALT; G49 + GCGRant, 6 h",hepatic lipid overload and ALT elevation were not observed
same,ALT activity,"plasma ALT; G49, 6 h","an increase in lipid accumulation analyzed by H&E and oil-red O staining of liver sections, liver-to-body weight ratio, and alanine aminotransferase (ALT) activity"
same,insulin secretion,[3],also observed by ex vivo treatment of pancreatic islets from DIO mice with G49
same,peptide plasma level,[4],121.7 ± 12.88 nM
same,hepatic neutrophil infiltration,liver Cd11b+Ly6g+ cells,an increase in hepatic neutrophil infiltration
same,FGF21 release and Sir2 expression,[5],increased FGF21 levels released to the culture medium and Sir2 expression
same,TUNEL positive cells,TUNEL analysis of eWAT,presence of TUNEL positive cells
same,body weight,"body weight, HFD-fed; Adipoq−/− DIO mice, G49, 3–7 days",body weight stabilized in the period of 3–7 days in Adipoq^−/− mice
same,body weight,"body weight, HFD-fed; DIO female mice, G49, 1 week",Body weight loss in the absence of a reduction in cumulative food intake
same,body weight,"body weight, HFD-fed; DIO mice, G49 + Ex9-39 + GCGRant",failed to decrease body weight in the presence of both antagonists
same,body weight loss,"body weight, HFD-fed; DIO mice, G49 without ATGLi, 72 h",11.8 ± 0.51%
same,body weight loss,"body weight, HFD-fed; DIO mice, G49 without antagonist, day 7 (antagonist experiment)",23.2 ± 1.45%
same,body weight,"body weight, HFD-fed; FGF21Alb-KO mice, HFD, G49, 3–7 days",body weight stabilized in G49-treated FGF21^Alb-KO mice in the period of 3–7 days
same,body weight,"body weight, HFD-fed; UCP1−/− mice, HFD, G49, beyond 72 h",did not lose weight beyond this time-point
same,effect in lean mice,"body weight, HFD-fed; lean mice, G49","mild and changes were found only in the short-term body weight loss, the early lipolytic response and the reduction of eWAT"
same,body weight loss,"body weight, HFD-fed; male DIO mice, G49 20 nmol/kg, 1 week",6.9 ± 0.89%
same,body weight loss,"body weight, HFD-fed; male mice, normal cycle, G49, 1 week",16.1 ± 0.72%
same,body weight loss,"body weight, HFD-fed; male mice, reversed light/dark cycle, G49, 1 week",20.1 ± 0.49%
same,eWAT beiging signature,"[6]; DIO mice, G49 + ATGLi, 6 h",absence of the eWAT beiging signature
same,beige immune signature of SVF,"[6]; DIO mice, G49 + GCGRant, 6 h",loss of the beige immune signature of the SVF
same,Cd206+/Cd11c+ ratio in neutrophils,"[6]; SVF of eWAT, G49, 6 h",increased the Cd206^+/Cd11c^+ ratio
same,M2 and M1 macrophages,"[6]; SVF of eWAT, G49, 6 h","increase in M2 (Cd206^+) subpopulation, concomitantly with a decrease in M1 (Cd11c^+) cells"
same,eosinophils (SiglecF+/Cd11b+/Cd11c−),"[6]; SVF of eWAT, G49, 6 h",infiltration of eosinophils
same,neutrophil infiltration (Cd11b+Ly6g+),"[6]; SVF of eWAT, G49, 6 h",reduction in neutrophil infiltration
same,thermogenic gene expression and UCP1 protein,brown adipocytes [7],"up-regulated lipolysis, thermogenic gene expression (Ucp1, Ppargc1a, Sir2) and UCP1 protein levels in BA"
same,mitochondrial respiration,brown adipocytes [8],an increase in mitochondrial respiration
same,circulating TGs,plasma TGs,reached maximal levels at 24 h and decreased to basal levels at 48 h post-G49 treatment
same,F4/80 and TH positive immune cells,[9],F4/80 and Tyrosine Hydroxylase (TH) positive immune cells were found in some eWAT areas
same,"fat depots (eWAT, iWAT)","eWAT and iWAT weight; DIO mice, G49 + ATGLi, 72 h",without reduction in fat depots
same,eWAT and iWAT depots,"eWAT and iWAT weight; FGF21Alb-KO mice, G49, 1 week",a partial reduction of eWAT and iWAT depots
